This passage reports IC50 and Conversion results from ChEMBL document CHEMBL1129602, “Indole derivatives as a new class of steroid 5 alpha-reductase inhibitors” (J Med Chem, 1996).

Assay [1] concerns the target T1, 3-oxo-5-alpha-steroid 4-dehydrogenase 1 (Rattus norvegicus, UniProt P24008).
T1 sequence (P24008 whole entry): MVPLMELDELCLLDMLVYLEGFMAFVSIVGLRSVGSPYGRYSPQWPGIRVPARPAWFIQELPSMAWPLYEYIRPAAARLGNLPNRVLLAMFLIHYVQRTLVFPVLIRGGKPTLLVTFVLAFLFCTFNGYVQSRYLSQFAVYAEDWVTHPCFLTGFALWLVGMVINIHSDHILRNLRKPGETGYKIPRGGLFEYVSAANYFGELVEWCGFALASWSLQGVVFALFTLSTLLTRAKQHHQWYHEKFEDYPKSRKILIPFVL
Put plainly: 5 alpha- reductase inhibitory activity. It is filed as functional.

In assay [2] the test system is Rattus norvegicus. Put plainly: Percent conversion of testosterone to dihydrotestosterone in prostate of rats at 0 mg/kg of compound given perorally. It is filed as functional, Prostate gland. The settings on record: route oral. Put shortly:
(§1)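 Rats dosed orally at 1–30 mg/kg, with controls at 0 mg/kg. Prostates removed 4 h later and homogenized. Testosterone and DHT in the homogenate measured by radioimmunoassay and expressed as % conversion of T to DHT. Mean ± SEM of four rats. Groups compared with the 0 mg/kg control by Dunnett test.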

Assay [3] can be described thus: Compound was tested in vitro for inhibitory activity against 5-alpha reductase isozyme homogenated from transfected Namalwa. It counts as functional. Put shortly:
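Homogenate of Namalwa cells transfected to express human type 2 isozyme, 40 μg cellular protein per assay. Buffer 0.1 M Na2HPO4–citrate pH 5.5 with 0.3 μM [14C]testosterone and 2 mM NADPH, across a range of drug concentrations. IC50 given as mean ± SEM of three separate experiments.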

The test system of assay [4] is Rattus norvegicus. Put plainly: Percent conversion of testosterone to dihydrotestosterone in prostate of rats at 10 mg/kg of compound given perorally. It counts as functional, Prostate gland. Conditions: route oral. Put shortly:
as §1

Assay [5] concerns Rattus norvegicus. Put plainly: Percent conversion of testosterone to dihydrotestosterone in prostate of rats at 30 mg/kg of compound given perorally. Conditions: route oral. It is filed as functional, Prostate gland. Put shortly: as §1
Assay [6] deals with Rattus norvegicus. Put plainly: Percent conversion of testosterone to dihydrotestosterone in prostate of rats at 3 mg/kg of compound given perorally. It is filed as functional, Prostate gland. Conditions: route oral. Put shortly:
as §1

Assay [7] relates to Rattus norvegicus. Put plainly: Percent conversion of testosterone to dihydrotestosterone in prostate of rats at 1 mg/kg of compound given perorally. It counts as functional, Prostate gland. Conditions: route oral. Put shortly:
as §1

In assay [8] the test system is Rattus norvegicus. Put plainly: Concentration of testosterone (T) and DHT in homogenate was determined by radio immunoassay. Values are presented of Four rats, at dose mg/kg, p.o. =10. It counts as functional. Put shortly:
as §1

In assay [9] the target is T2, 3-oxo-5-alpha-steroid 4-dehydrogenase 1 (Rattus norvegicus) (UniProt P24008).
T2 sequence (whole entry): T1 sequence (P24008 whole entry)
Description: Inhibitory activity of compound towards 5-alpha reductase from rat =. The settings on record: 100 nM.

The target in assay [10] is T3, 3-oxo-5-alpha-steroid 4-dehydrogenase 2 (Rattus norvegicus, UniProt P31214).
T3 sequence (P31214 whole entry): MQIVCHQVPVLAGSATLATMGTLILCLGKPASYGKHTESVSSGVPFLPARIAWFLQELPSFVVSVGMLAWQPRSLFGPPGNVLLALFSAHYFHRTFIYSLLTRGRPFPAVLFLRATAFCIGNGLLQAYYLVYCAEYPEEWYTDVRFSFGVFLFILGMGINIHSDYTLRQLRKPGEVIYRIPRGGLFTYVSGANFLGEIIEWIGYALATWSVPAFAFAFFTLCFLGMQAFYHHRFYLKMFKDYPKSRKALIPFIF
Description: Compound was tested in vitro for inhibitory activity against type 2 5-alpha reductase Isozyme homogenated from rat epididymis. It counts as functional. Put shortly: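 Epididymal particulates from male Wistar rats (200–300 g), pelleted at 100000g for 0.5 h. Compounds added in ethanol. Incubated 37 °C for 10 min, then stopped and extracted with ethyl acetate. Inhibition taken from [14C]DHT conversion versus a blank.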

Values joined by “and” are separate entries in the source; they are usually repeats but may differ in a detail not shown here. Equal entries are not always repeated.

As a reminder, the IC50 is the midpoint of a concentration-inhibition curve. High values mean lower potency, low ones higher potency. Take `C/C(=C\C(=O)Nc1ccccc1OCCCC(=O)O)c1ccc2c(ccn2C(c2ccccc2)c2ccccc2)c1`: the IC50 in assay [1] turned out to be 5.6 nM. This counts as single-digit nanomolar.

For `C/C(=C\C(=O)Nc1ccccc1OCCCC(=O)O)c1ccc2c(ccn2C(c2ccc(F)cc2)c2ccc(F)cc2)c1`, the Conversion is 98% and 93% in the assay with Rattus norvegicus [2]; 85% in the assay with Rattus norvegicus [4]; 62% in the assay on Rattus norvegicus [5]. The same compound registered an IC50 in [3] of 215 nM.

As for `Cc1c(O[C@@H](C)c2ccc(CC(C)C)cc2)ccc(C(=O)Nc2ccccc2OCCCC(=O)O)c1C` (racemic), the Conversion is 88% with Rattus norvegicus [6]; 82% with Rattus norvegicus [7]; 91% in the assay with Rattus norvegicus [2]; 56% in the assay with Rattus norvegicus [4]; 54% in the assay with Rattus norvegicus [5]. The IC50 in assay [3] stood at 78.7 nM.

For `CCCC(CCC)n1ccc2cc(/C(=C/C(=O)Nc3ccccc3OCCCC(=O)O)CC)ccc21`, the Conversion in the assay on Rattus norvegicus [6] is 87%; with Rattus norvegicus [2] it was 96%; with Rattus norvegicus [8] it was 84%; in the assay with Rattus norvegicus [4], 84%; in the assay on Rattus norvegicus [5], 73%. Also, in assay [3], the midpoint of inhibition, the IC50, lay at 341 nM.

As for `CC(C)(C)NC(=O)[C@H]1CC[C@H]2[C@@H]3CC[C@H]4NC(=O)C=C[C@]4(C)[C@H]3CC[C@]12C` [FINASTERIDE], the Conversion in the assay on Rattus norvegicus [6] was found to be 49%; in the assay with Rattus norvegicus [7], 64%; in the assay on Rattus norvegicus [2], 84%; in the assay on Rattus norvegicus [4], 50%; in the assay with Rattus norvegicus [5], 39%. The figures for the IC50 in assay [9], in assay [3] and in assay [10] were 10 nM, 0.58 nM and 2.1 nM, respectively.

Take `CC/C(=C\C(=O)Nc1ccccc1OCCCC(=O)O)c1ccc2c(ccn2C(c2ccc(F)cc2)c2ccc(F)cc2)c1`: the Conversion was determined as 76% in the assay with Rattus norvegicus [6], 94% with Rattus norvegicus [2], 70% in the assay on Rattus norvegicus [4] and 50% in the assay with Rattus norvegicus [5]. This compound also registered an IC50 in assay [3] of 357 nM.

Consider `CC/C(=C\C(=O)Nc1ccccc1OCCCC(=O)O)c1ccc2c(ccn2C(c2ccccc2)c2ccccc2)c1`, for which the IC50 in assay [1] turned out to be 2.5 nM.
